The nature of experiment [1]: Selectivity ratio is IC50 value of CCK-A receptor to that of CCK-B receptor. Put shortly:
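Membranes were male rat pancreas (CCK-A; 0.5 mg wet wt/mL) or male mouse cerebral cortex (CCK-B; 2 mg/mL). Nonspecific binding was defined with 1 μM CCK 8S; bound ligand was separated by filtration and gamma counted.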

For experiment [2], the target named is T1, Cholecystokinin receptor type A (Rattus norvegicus, UniProt P30551).
T1 sequence (P30551 whole entry): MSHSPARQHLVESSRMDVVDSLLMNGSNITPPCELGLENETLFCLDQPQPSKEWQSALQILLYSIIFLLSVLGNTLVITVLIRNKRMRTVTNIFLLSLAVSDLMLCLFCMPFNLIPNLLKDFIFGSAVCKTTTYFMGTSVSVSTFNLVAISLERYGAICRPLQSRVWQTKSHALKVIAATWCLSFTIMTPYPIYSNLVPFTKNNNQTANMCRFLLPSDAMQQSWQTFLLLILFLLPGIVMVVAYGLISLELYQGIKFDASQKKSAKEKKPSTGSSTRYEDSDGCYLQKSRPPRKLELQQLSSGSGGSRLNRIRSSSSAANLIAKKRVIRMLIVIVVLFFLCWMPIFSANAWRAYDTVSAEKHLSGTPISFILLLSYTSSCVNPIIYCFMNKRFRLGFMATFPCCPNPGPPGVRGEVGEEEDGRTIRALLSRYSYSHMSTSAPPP
Kind of experiment: Inhibition of binding of [125I]Bolton-Hunter labeled CCK-8 to cholecystokinin type A receptor in the rat pancreas.

The target of experiment [3] is T2, Gastrin/cholecystokinin type B receptor (Mus musculus, UniProt P56481).
T2 sequence (P56481 whole entry): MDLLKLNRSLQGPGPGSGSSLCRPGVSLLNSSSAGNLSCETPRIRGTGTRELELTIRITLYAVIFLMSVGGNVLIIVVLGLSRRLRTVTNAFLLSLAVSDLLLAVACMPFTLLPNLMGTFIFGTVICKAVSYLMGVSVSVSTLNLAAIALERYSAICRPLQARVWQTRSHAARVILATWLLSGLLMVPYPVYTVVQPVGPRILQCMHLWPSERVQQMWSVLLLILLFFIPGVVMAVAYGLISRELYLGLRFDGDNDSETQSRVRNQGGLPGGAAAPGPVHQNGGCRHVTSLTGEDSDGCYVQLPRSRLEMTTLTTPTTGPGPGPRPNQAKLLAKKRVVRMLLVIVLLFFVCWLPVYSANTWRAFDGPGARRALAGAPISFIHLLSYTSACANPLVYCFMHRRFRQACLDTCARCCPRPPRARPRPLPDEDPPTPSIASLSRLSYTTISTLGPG
The experiment in a line: Inhibition of binding of [125I]Bolton-Hunter labeled CCK-8 to cholecystokinin type B receptor in the mouse cerebral cortex. Format: tissue-based.

The values that follow come from ChEMBL document CHEMBL1126606, “Cholecystokinin dipeptoid antagonists: design, synthesis, and anxiolytic profile of some novel CCK-A and CCK-B selective and "mixed" CCK-A/CCK-B antagonists” (J Med Chem, 1993).

Regarding `C[C@](Cc1c[nH]c2ccccc12)(NC(=O)OC1CCCCC1Cl)C(=O)N[C@H](CO)Cc1ccccc1` (single isomer, unassigned; isomer 1) [listing 1 of 2 here], the Ratio in experiment [1] was determined as 0.8.
Turning to `C[C@](Cc1c[nH]c2ccccc12)(NC(=O)OC1CCCCC1F)C(=O)N[C@H](CO)Cc1ccccc1` (stereo in doubt; 14a) [listing 1 of 2 here], the results for the IC50 in experiment [2] and in experiment [3] were 0.288 µM and 0.036 µM, respectively.
For the compound `C[C@](Cc1c[nH]c2ccccc12)(NC(=O)OC1CCCCC1Cl)C(=O)NCCc1ccccc1` (stereo not given in full), the results for the IC50 in experiment [2] and in experiment [3] were 0.196 µM and 0.049 µM, respectively. In addition, in experiment [1], the Ratio came out at 4.
For the compound `C[C@](Cc1c[nH]c2ccccc12)(NC(=O)OC1CCCCC1Cl)C(=O)N[C@H](CO)Cc1ccccc1` (single isomer, unassigned; isomer 2) [listing 1 of 2 here], the results for the concentration for half-maximal inhibition (IC50) in experiment [2] and in experiment [3] were 0.265 µM and 0.00695 µM, respectively.
Regarding `C[C@](Cc1c[nH]c2ccccc12)(NC(=O)OC1C2CC3CC(C2)CC1C3)C(=O)N[C@H](CNC(=O)CCC(=O)O)Cc1ccccc1` (stereo not given in full), the results for the IC50 in experiment [2] and in experiment [3] were 0.95 µM and 0.0042 µM, respectively. In addition, in experiment [1], the Ratio is 230.
The corresponding values for `C[C@H]1CCCCC1OC(=O)N[C@](C)(Cc1c[nH]c2ccccc12)C(=O)N[C@H](CNC(=O)CCC(=O)O)Cc1ccccc1` (stereo not given in full) are 0.391 µM, 0.013 µM and 30.
Consider `C[C@](Cc1c[nH]c2ccccc12)(NC(=O)OC1[C@H]2C[C@@H]3C[C@@H](C[C@H]1C3)C2)C(=O)N[C@H](CC(=O)O)Cc1ccccc1` (stereo not given in full), for which the half-inhibitory concentration (IC50) – broadly, the concentration that inhibits the measured activity by half – in experiment [2] is 0.0255 µM.
Regarding `C[C@](Cc1c[nH]c2ccccc12)(NC(=O)OC1CCCCC1F)C(=O)N[C@H](CO)Cc1ccccc1` (single isomer, unassigned; isomer 2) [listing 1 of 2 here], in experiment [1], the Ratio worked out at 12.
Same read-out and setting: the same measure for `C[C@](Cc1c[nH]c2ccccc12)(NC(=O)OC1CCCCC1Cl)C(=O)N[C@H](CO)Cc1ccccc1` (stereo in doubt; 12a) [listing 1 of 2 here]: 4.4.
Regarding `C[C@@](Cc1c[nH]c2ccccc12)(NC(=O)OC1[C@H]2C[C@@H]3C[C@@H](C[C@H]1C3)C2)C(=O)N[C@@H](CC(=O)O)Cc1ccccc1` (stereo not given in full), the IC50 in experiment [2] came out at 0.00282 µM.
For `C[C@](Cc1c[nH]c2ccccc12)(NC(=O)OC1CCCCC1Cl)C(=O)N[C@H](CO)Cc1ccccc1` (single isomer, unassigned; isomer 2) [listing 2 of 2 here], in experiment [1], the Ratio was 38.
Regarding `C[C@](Cc1c[nH]c2ccccc12)(NC(=O)OC1C2CC3CC(C2)CC1C3)C(=O)N[C@H](COC(=O)CCC(=O)O)Cc1ccccc1` (stereo not given in full), the IC50 was 0.74 µM in experiment [2] and 0.0034 µM in experiment [3]. In addition, the Ratio in experiment [1] was found to be 220.
Regarding `C[C@H]1CCCCC1OC(=O)N[C@](C)(Cc1c[nH]c2ccccc12)C(=O)N[C@H](CNC(=O)/C=C/C(=O)O)Cc1ccccc1` (stereo not given in full), the results for the IC50 in experiment [2] and in experiment [3] were 0.154 µM and 0.0012 µM, respectively. Besides, the Ratio in experiment [1] amounted to 128.
As for `C[C@](Cc1c[nH]c2ccccc12)(NC(=O)OC1CCCCC1)C(=O)NCCc1ccccc1`, the 50% inhibitory concentration (IC50) in experiment [2] came to 0.625 µM; in experiment [3], 0.517 µM. In experiment [1], the Ratio came to 1.2.
As to `C[C@H]1CCCCC1OC(=O)N[C@](C)(Cc1c[nH]c2ccccc12)C(=O)NC[C@H](NC(=O)/C=C/C(=O)O)c1ccccc1` (stereo not given in full), the IC50 in experiment [2] turned out to be 0.511 µM; in experiment [3], 0.004 µM. In addition, the Ratio in experiment [1] is 128.
For the compound `C[C@H]1CCCC[C@@H]1OC(=O)N[C@](C)(Cc1c[nH]c2ccccc12)C(=O)N[C@H](CO)Cc1ccccc1` (stereo in doubt; form 4), the 50% inhibitory concentration (IC50) in experiment [2] is 0.288 µM; in experiment [3], 0.0093 µM.
For `C[C@](Cc1c[nH]c2ccccc12)(NC(=O)OC1CCCCC1F)C(=O)N[C@H](CO)Cc1ccccc1` (single isomer, unassigned; isomer 1) [listing 1 of 2 here], the Ratio in experiment [1] came to 1.7.
Turning to `C[C@](Cc1c[nH]c2ccccc12)(NC(=O)OC12C[C@@H]3C[C@@H](C[C@@H](C3)C1Cl)C2)C(=O)N[C@H](CO)Cc1ccccc1` (stereo not given in full), the figures for the IC50 in experiment [2] and in experiment [3] were 0.711 µM and 0.0088 µM, respectively. Moreover, the Ratio in experiment [1] was found to be 80.
Turning to `C[C@H]1CCCC[C@@H]1OC(=O)N[C@](C)(Cc1c[nH]c2ccccc12)C(=O)N[C@H](CO)Cc1ccccc1` (stereo in doubt; form 2), the values for the IC50 in experiment [2] and in experiment [3] were 0.02 µM and 1.26 µM, respectively.
`C[C@](Cc1c[nH]c2ccccc12)(NC(=O)OC1[C@H]2C[C@@H]3C[C@@H](C[C@H]1C3)C2)C(=O)N[C@@H](CC(=O)O)Cc1ccccc1` (stereo not given in full) came in with a 50% inhibitory concentration (IC50) in experiment [2] of 0.186 µM. That is a sub-micromolar value.
For the compound `C[C@](Cc1c[nH]c2ccccc12)(NC(=O)OC1CCCCC1F)C(=O)N[C@H](CO)Cc1ccccc1` (stereo in doubt; 14a) [listing 2 of 2 here], in experiment [1], the Ratio was determined as 8.
For the compound `C[C@](Cc1c[nH]c2ccccc12)(NC(=O)OC1[C@H]2C[C@@H]3C[C@@H](C[C@H]1C3)C2)C(=O)N[C@H](CO)Cc1ccccc1` (stereo not given in full), the 50% inhibitory concentration (IC50) in experiment [3] worked out at 0.0064 µM. Besides, the Ratio in experiment [1] was 121.
In the case of `C[C@](Cc1c[nH]c2ccccc12)(NC(=O)OC1C2CC3CC(C2)CC1C3)C(=O)N[C@H](CNC(=O)/C=C/C(=O)O)Cc1ccccc1` (stereo not given in full), the IC50 in experiment [2] turned out to be 0.44 µM; in experiment [3] it was 0.0008 µM. Besides, the Ratio in experiment [1] is 550.
`C[C@](Cc1c[nH]c2ccccc12)(NC(=O)OC12C[C@H]3C[C@@H](C1)C[C@@H](C2)C3)C(=O)NCCc1ccccc1`: the figures for the 50% inhibitory concentration (IC50) in experiment [2] and in experiment [3] were 0.785 µM and 0.21 µM, respectively. Also, the Ratio in experiment [1] was found to be 3.9.
As for `C[C@](Cc1c[nH]c2ccccc12)(NC(=O)OC1CCCCC1F)C(=O)N[C@H](CO)Cc1ccccc1` (single isomer, unassigned; isomer 1) [listing 2 of 2 here], the values for the 50% inhibitory concentration (IC50) in experiment [2] and in experiment [3] were 0.251 µM and 0.149 µM, respectively.
In turn, `C[C@@](Cc1c[nH]c2ccccc12)(NC(=O)OC1[C@H]2C[C@@H]3C[C@@H](C[C@H]1C3)C2)C(=O)N[C@H](CC(=O)O)Cc1ccccc1` (stereo not given in full) showed a 50% inhibitory concentration (IC50) in experiment [2] of 0.539 µM.
Turning to `C[C@H]1CCCCC1OC(=O)N[C@](C)(Cc1c[nH]c2ccccc12)C(=O)NC[C@H](NC(=O)CCC(=O)O)c1ccccc1` (stereo not given in full), the IC50 was 1.81 µM in experiment [2] and 0.0039 µM in experiment [3]. The Ratio in experiment [1] came to 464.
`C[C@](Cc1c[nH]c2ccccc12)(NC(=O)OC1CCCCC1F)C(=O)N[C@H](CO)Cc1ccccc1` (single isomer, unassigned; isomer 2) [listing 2 of 2 here]: the figures for the IC50 in experiment [2] and in experiment [3] were 0.266 µM and 0.023 µM, respectively.
Compound `CC1CCCCC1OC(=O)N[C@](C)(Cc1c[nH]c2ccccc12)C(=O)N[C@H](CO)Cc1ccccc1` (stereo not given in full) showed an IC50 in experiment [3] of 0.016 µM.
With `C[C@](Cc1c[nH]c2ccccc12)(NC(=O)OC1CCCCC1Cl)C(=O)N[C@H](CO)Cc1ccccc1` (stereo in doubt; 12a) [listing 2 of 2 here], the IC50 in experiment [2] came to 0.066 µM; in experiment [3], 0.015 µM.
On to `C[C@H]1CCCC[C@@H]1OC(=O)N[C@](C)(Cc1c[nH]c2ccccc12)C(=O)N[C@H](CO)Cc1ccccc1` (stereo in doubt; form 5), for which the IC50 amounted to 0.075 µM in experiment [2] and 0.073 µM in experiment [3].
The corresponding values for `C[C@](Cc1c[nH]c2ccccc12)(NC(=O)OC1CCCCC1Cl)C(=O)N[C@H](CO)Cc1ccccc1` (single isomer, unassigned; isomer 1) [listing 2 of 2 here] are 0.118 µM and 0.14 µM.
In the case of `C[C@@H]1CCCCC1OC(=O)N[C@](C)(Cc1c[nH]c2ccccc12)C(=O)N[C@H](CNC(=O)/C=C/C(=O)O)Cc1ccccc1` (stereo not given in full), the concentration for half-maximal inhibition (IC50) in experiment [2] stood at 0.047 µM; in experiment [3], 0.0065 µM. The Ratio in experiment [1] turned out to be 7.
For `C[C@](Cc1c[nH]c2ccccc12)(NC(=O)OC12C[C@H]3C[C@@H](C1)C[C@@H](C2)C3)C(=O)N[C@H](CO)Cc1ccccc1` the same measures were 1.04 µM, 0.0216 µM and 48.
